According to ChEMBL document CHEMBL2396641, “Synthesis, antioxidant, and antimicrobial evaluation of some 2-arylbenzimidazole derivatives” (Bioorg Med Chem Lett, 2013):
In brackets after ≈: the same amount, converted by molar mass. Activity calls are given as the source filed them. The calls are words filed in the database; no cut-off is given here.

Columns and labels:
Bacillus cereus = assay: Antibacterial activity against Bacillus cereus after 24 hrs by agar dilution method; format: functional
Staphylococcus aureus = assay: Antibacterial activity against Staphylococcus aureus after 24 hrs by agar dilution method; format: functional
[1] = system: Staphylococcus epidermidis; assay: Antibacterial activity against Staphylococcus albus after 24 hrs by agar dilution method; format: functional
Pseudomonas aeruginosa = assay: Antibacterial activity against Pseudomonas aeruginosa after 24 hrs by agar dilution method; format: functional
Escherichia coli = assay: Antibacterial activity against Escherichia coli after 24 hrs by agar dilution method; format: functional
[2] = system: Radical scavenging activity; assay: Antioxidant activity assessed as DPPH radical scavenging activity after 30 mins by spectrophotometric analysis; format: functional
Method in brief: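 DPPH radical bleaching followed as loss of absorbance at 517 nm; IC50 derived; mean ± SD, n = 3.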

[3] = Antioxidant activity assessed as superoxide radical anion scavenging activity by spectrophotometric analysis; format: functional
NIH3T3 = assay: Cytotoxicity against mouse NIH/3T3 cells after 48 hrs by SRB assay; format: cell-based; conditions: NIH3T3, 48 h
[4] = Antioxidant activity assessed as ferric ion reducing ability after 20 mins by spectrophotometric analysis; format: functional
[5] = Antioxidant activity assessed as ferric ion reducing ability at 1 to 50 uM after 20 mins by spectrophotometric analysis; format: functional
[6] = Antioxidant activity assessed as hydroxyl radical scavenging activity after 1 hr by spectrophotometric analysis; format: functional

Row | SMILES | MBC (Bacillus cereus) | MIC (Bacillus cereus) | MBC (Staphylococcus aureus) | MIC (Staphylococcus aureus) | MBC [1] | MIC [1] | MIC (Pseudomonas aeruginosa) | MBC (Escherichia coli) | MIC (Escherichia coli) | EC50 [2] | EC50 [3] | IC50 (NIH3T3) | Activity [4] | Activity [5] | EC50 [6] | MBC (Pseudomonas aeruginosa)
1 | Oc1ccc2[nH]c(-c3ccccc3O)nc2c1 | 25 µM (≈ 5.66 µg/mL) | 25 µM (≈ 5.66 µg/mL) | 1.56 µM (≈ 0.353 µg/mL) | 1.56 µM (≈ 0.353 µg/mL) | > 200 µM | 100 µM (≈ 22.6 µg/mL) | > 200 µM | 25 µM (≈ 5.66 µg/mL) | 6.25 µM (≈ 1.41 µg/mL) | 30 µM | 169 µM | > 200 µM | Dose-dependent effect | Active | 124 µM | 
2 | Oc1ccc(-c2nc3cc(O)ccc3[nH]2)cc1 | 50 µM (≈ 11.3 µg/mL) | 50 µM (≈ 11.3 µg/mL) | 1.56 µM (≈ 0.353 µg/mL) | 1.56 µM (≈ 0.353 µg/mL) |  | > 200 µM | > 200 µM |  | > 200 µM | 34 µM | > 200 µM | > 200 µM | Dose-dependent effect | Active | 159 µM | 
3 | COc1ccc2[nH]c(-c3ccccc3)nc2c1 | 200 µM (≈ 44.9 µg/mL) | 50 µM (≈ 11.2 µg/mL) |  | > 200 µM |  | > 200 µM | > 200 µM | 100 µM (≈ 22.4 µg/mL) | 25 µM (≈ 5.61 µg/mL) | > 200 µM | > 200 µM | > 200 µM |  |  | > 200 µM | 
4 | COc1ccc(-c2nc3cc(OC)ccc3[nH]2)cc1 | 200 µM (≈ 50.9 µg/mL) | 50 µM (≈ 12.7 µg/mL) | 200 µM (≈ 50.9 µg/mL) | 25 µM (≈ 6.36 µg/mL) | > 200 µM | 100 µM (≈ 25.4 µg/mL) | > 200 µM | 100 µM (≈ 25.4 µg/mL) | 6.25 µM (≈ 1.59 µg/mL) | > 200 µM | > 200 µM | > 200 µM |  |  | > 200 µM | 
5 | c1ccc(-c2nc3ccccc3[nH]2)cc1 |  | > 200 µM | > 200 µM | 100 µM (≈ 19.4 µg/mL) |  | > 200 µM | > 200 µM | 100 µM (≈ 19.4 µg/mL) | 6.25 µM (≈ 1.21 µg/mL) | > 200 µM | > 200 µM | > 200 µM |  |  | > 200 µM | 
6 | COc1ccc2[nH]c(-c3ccc(OC)c(OC)c3)nc2c1 | 100 µM (≈ 28.4 µg/mL) | 25 µM (≈ 7.11 µg/mL) | 200 µM (≈ 56.9 µg/mL) | 50 µM (≈ 14.2 µg/mL) | > 200 µM | 100 µM (≈ 28.4 µg/mL) | > 200 µM |  | > 200 µM | > 200 µM | > 200 µM | > 200 µM |  |  | > 200 µM | 
7 | COc1ccc2[nH]c(-c3ccc(O)cc3)nc2c1 | 200 µM (≈ 48.1 µg/mL) | 50 µM (≈ 12 µg/mL) | 200 µM (≈ 48.1 µg/mL) | 100 µM (≈ 24 µg/mL) |  | > 200 µM | > 200 µM | 100 µM (≈ 24 µg/mL) | 12.5 µM (≈ 3 µg/mL) | > 200 µM | > 200 µM | > 200 µM |  |  | > 200 µM | 
8 | Oc1ccccc1-c1nc2ccccc2[nH]1 |  | > 200 µM |  | > 200 µM |  | > 200 µM | > 200 µM | 100 µM (≈ 21 µg/mL) | 25 µM (≈ 5.26 µg/mL) | > 200 µM | 122 µM | > 200 µM |  |  | > 200 µM | 
9 | COc1ccc(O)cc1-c1nc2cc(O)ccc2[nH]1 | > 200 µM | 100 µM (≈ 25.6 µg/mL) |  | > 200 µM |  | > 200 µM | > 200 µM |  | > 200 µM | 23 µM | > 200 µM | > 200 µM | Dose-dependent effect | Active | > 200 µM | 
10 | COc1ccc(-c2nc3ccccc3[nH]2)cc1 | 100 µM (≈ 22.4 µg/mL) | 50 µM (≈ 11.2 µg/mL) | 1.56 µM (≈ 0.35 µg/mL) | 1.56 µM (≈ 0.35 µg/mL) | 100 µM (≈ 22.4 µg/mL) | 100 µM (≈ 22.4 µg/mL) | > 200 µM | 50 µM (≈ 11.2 µg/mL) | 12.5 µM (≈ 2.8 µg/mL) | > 200 µM | > 200 µM | > 200 µM |  |  | > 200 µM | 
11 | COc1ccc2[nH]c(-c3cccc(O)c3)nc2c1 | 200 µM (≈ 48.1 µg/mL) | 25 µM (≈ 6.01 µg/mL) | 200 µM (≈ 48.1 µg/mL) | 100 µM (≈ 24 µg/mL) |  | > 200 µM | > 200 µM | 100 µM (≈ 24 µg/mL) | 12.5 µM (≈ 3 µg/mL) | > 200 µM | > 200 µM | > 200 µM |  |  | > 200 µM | 
12 | CC(C)(C)c1cc(O)ccc1O [E319] |  |  |  |  |  |  |  |  |  | 36 µM | > 200 µM |  | Dose-dependent effect |  | 65 µM | 
13 | COc1ccc(-c2nc3cc(O)ccc3[nH]2)c(OC)c1 | 50 µM (≈ 13.5 µg/mL) | 50 µM (≈ 13.5 µg/mL) | 0.39 µM (≈ 0.105 µg/mL) | 0.39 µM (≈ 0.105 µg/mL) |  | > 200 µM | > 200 µM | 25 µM (≈ 6.76 µg/mL) | 12.5 µM (≈ 3.38 µg/mL) | 32 µM | > 200 µM | > 200 µM | Dose-dependent effect | Active | > 200 µM | 
14 | Oc1ccc2[nH]c(-c3ccccc3)nc2c1 | 100 µM (≈ 21 µg/mL) | 50 µM (≈ 10.5 µg/mL) | 1.56 µM (≈ 0.328 µg/mL) | 1.56 µM (≈ 0.328 µg/mL) |  | > 200 µM | > 200 µM | > 200 µM | 100 µM (≈ 21 µg/mL) | 42 µM | > 200 µM | > 200 µM | Dose-dependent effect | Active | > 200 µM | 
15 | Oc1ccc(-c2nc3ccccc3[nH]2)cc1 |  | > 200 µM | 50 µM (≈ 10.5 µg/mL) | 12.5 µM (≈ 2.63 µg/mL) |  | > 200 µM | > 200 µM | 100 µM (≈ 21 µg/mL) | 25 µM (≈ 5.26 µg/mL) | > 200 µM | > 200 µM | > 200 µM |  |  | > 200 µM | 
16 | COc1ccc(OC)c(-c2nc3cc(OC)ccc3[nH]2)c1 | 200 µM (≈ 56.9 µg/mL) | 100 µM (≈ 28.4 µg/mL) | 50 µM (≈ 14.2 µg/mL) | 6.25 µM (≈ 1.78 µg/mL) |  | > 200 µM | > 200 µM |  | > 200 µM | > 200 µM | > 200 µM | > 200 µM |  |  | > 200 µM | 
17 | O=C(O)c1cn(C2CC2)c2cc(N3CCNCC3)c(F)cc2c1=O [CIPROFLOXACIN] | 0.39 µM (≈ 0.129 µg/mL) | 0.39 µM (≈ 0.129 µg/mL) | 0.39 µM (≈ 0.129 µg/mL) | 0.39 µM (≈ 0.129 µg/mL) | 0.39 µM (≈ 0.129 µg/mL) | 0.39 µM (≈ 0.129 µg/mL) | 0.78 µM (≈ 0.258 µg/mL) | 0.39 µM (≈ 0.129 µg/mL) | 0.39 µM (≈ 0.129 µg/mL) |  |  | > 200 µM |  |  |  | 0.78 µM (≈ 0.258 µg/mL)
18 | COc1ccc2[nH]c(-c3ccc(O)cc3O)nc2c1 | 100 µM (≈ 25.6 µg/mL) | 50 µM (≈ 12.8 µg/mL) | 100 µM (≈ 25.6 µg/mL) | 50 µM (≈ 12.8 µg/mL) | 200 µM (≈ 51.3 µg/mL) | 100 µM (≈ 25.6 µg/mL) | > 200 µM | 100 µM (≈ 25.6 µg/mL) | 6.25 µM (≈ 1.6 µg/mL) | 129 µM | 189 µM | > 200 µM |  |  | > 200 µM | 
19 | COc1ccc2[nH]c(-c3ccc(O)c(OC)c3)nc2c1 | 200 µM (≈ 54.1 µg/mL) | 50 µM (≈ 13.5 µg/mL) | 200 µM (≈ 54.1 µg/mL) | 100 µM (≈ 27 µg/mL) |  | > 200 µM | > 200 µM |  | > 200 µM | 58 µM | > 200 µM | > 200 µM |  |  | > 200 µM | 
20 | Oc1cccc(-c2nc3cc(O)ccc3[nH]2)c1 | 50 µM (≈ 11.3 µg/mL) | 25 µM (≈ 5.66 µg/mL) | 1.56 µM (≈ 0.353 µg/mL) | 1.56 µM (≈ 0.353 µg/mL) |  | > 200 µM | > 200 µM | > 200 µM | 100 µM (≈ 22.6 µg/mL) | 40 µM | > 200 µM | > 200 µM | Dose-dependent effect | Active | > 200 µM | 
21 | Oc1cc(O)cc(-c2nc3cc(O)ccc3[nH]2)c1 | 25 µM (≈ 6.06 µg/mL) | 25 µM (≈ 6.06 µg/mL) | 0.78 µM (≈ 0.189 µg/mL) | 0.78 µM (≈ 0.189 µg/mL) |  | > 200 µM | > 200 µM |  | > 200 µM | 26 µM | > 200 µM | > 200 µM | Dose-dependent effect | Active | > 200 µM | 
22 | COc1ccc2[nH]c(-c3ccccc3O)nc2c1 | > 200 µM | 200 µM (≈ 48.1 µg/mL) |  | > 200 µM |  | > 200 µM | > 200 µM | > 200 µM | 100 µM (≈ 24 µg/mL) | > 200 µM | 87 µM | > 200 µM |  |  | 190 µM | 
23 | COc1cc(OC)cc(-c2nc3cc(OC)ccc3[nH]2)c1 |  | > 200 µM |  | > 200 µM |  | > 200 µM | > 200 µM |  | > 200 µM | > 200 µM | > 200 µM | > 200 µM |  |  | > 200 µM | 
24 | COc1ccc(-c2nc3cc(OC)ccc3[nH]2)c(OC)c1 |  | > 200 µM | 50 µM (≈ 14.2 µg/mL) | 6.25 µM (≈ 1.78 µg/mL) | 200 µM (≈ 56.9 µg/mL) | 100 µM (≈ 28.4 µg/mL) | > 200 µM |  | > 200 µM | > 200 µM | > 200 µM | > 200 µM |  |  | > 200 µM | 
25 | Oc1ccc2[nH]c(-c3ccc(O)c(O)c3)nc2c1 | > 200 µM | 100 µM (≈ 24.2 µg/mL) |  | > 200 µM |  | > 200 µM | > 200 µM |  | > 200 µM | 33 µM | > 200 µM | > 200 µM | Dose-dependent effect | Active | 77 µM | 
26 | Oc1cccc(-c2nc3ccccc3[nH]2)c1 | 200 µM (≈ 42 µg/mL) | 50 µM (≈ 10.5 µg/mL) | 0.78 µM (≈ 0.164 µg/mL) | 0.39 µM (≈ 0.082 µg/mL) |  | > 200 µM | > 200 µM | 100 µM (≈ 21 µg/mL) | 12.5 µM (≈ 2.63 µg/mL) | > 200 µM | > 200 µM | > 200 µM |  |  | > 200 µM | 
